Assay [1] has as its target Protein arginine N-methyltransferase 1 (Homo sapiens, UniProt Q99873). The assay can be described thus: Inhibition of recombinant human His-tagged PRMT1 expressed in Escherichia coli BL21 (DE3) using biotin-labeled histone H4-20 as substrate incubated for 8 mins in presence of [3H]-SAM cofactor by scintillation proximity assay.
Assay [2] deals with Protein arginine N-methyltransferase 3 (Homo sapiens, UniProt O60678). The assay can be described thus: Inhibition of recombinant human His-tagged PRMT3 expressed in Escherichia coli BL21 (DE3) using biotin-labeled SMD1 as substrate incubated for 10 mins in presence of [3H]-SAM cofactor by scintillation proximity assay. In outline: (§1)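 The inhibitor was serially diluted and added to the enzyme, [3H]-SAM and substrate mixture, and methylated substrate was quantified by scintillation proximity assay. Reactions were held at initial rate, with yield under 10% and substrate near Km. PRMT3, PRMT8 and G9a were His-tagged human proteins, and PRMT7 was GST-tagged, all expressed in E. coli and affinity-purified.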
Background: SPA uses beads or plates that emit light when radiolabelled molecules are held near them.

Assay [3] addresses T1, Histone-arginine methyltransferase CARM1 (Homo sapiens, UniProt Q86X55).
T1 sequence (Q86X55 whole entry): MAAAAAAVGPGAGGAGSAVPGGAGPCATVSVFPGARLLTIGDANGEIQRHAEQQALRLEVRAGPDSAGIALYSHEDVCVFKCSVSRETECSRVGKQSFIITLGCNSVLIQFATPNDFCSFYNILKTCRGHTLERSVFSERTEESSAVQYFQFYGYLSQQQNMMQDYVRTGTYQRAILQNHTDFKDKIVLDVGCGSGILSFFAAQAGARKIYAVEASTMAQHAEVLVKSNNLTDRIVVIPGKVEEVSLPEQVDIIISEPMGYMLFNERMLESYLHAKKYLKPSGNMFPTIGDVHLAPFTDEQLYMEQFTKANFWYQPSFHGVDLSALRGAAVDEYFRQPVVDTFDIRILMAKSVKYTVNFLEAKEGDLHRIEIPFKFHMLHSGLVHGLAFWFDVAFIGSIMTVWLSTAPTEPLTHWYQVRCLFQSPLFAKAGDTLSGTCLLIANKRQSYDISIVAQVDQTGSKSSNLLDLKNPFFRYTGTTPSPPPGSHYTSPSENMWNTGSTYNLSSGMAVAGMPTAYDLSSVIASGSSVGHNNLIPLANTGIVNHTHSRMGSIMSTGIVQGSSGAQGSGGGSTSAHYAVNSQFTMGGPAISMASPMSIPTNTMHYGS
As to the kind of experiment: Inhibition of recombinant GST-tagged CARM1 (unknown origin) expressed in Escherichia coli using […] incubated for 120 mins in presence of [3H]-SAM cofactor by radioactive filter plate assay.

The next assay addresses PRMT5/MEP50 complex (Homo sapiens, UniProt O14744). The assay can be described thus: Inhibition of PRMT5/MEP50 (unknown origin) using biotin-labeled histone H4-20 peptide as substrate incubated for 8 mins in presence of [3H]-SAM cofactor by scintillation proximity assay. In kind it is protein-complex assay. In outline:
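Part of a methyltransferase selectivity panel. Test compound was serially diluted into a mixture of enzyme, [3H]-SAM cofactor and substrate. Methylated substrate was quantified by scintillation proximity assay. Reactions were held at initial-rate conditions with substrate turnover under 10%, and substrate concentrations were near Km.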

In assay [4] the target is Protein arginine N-methyltransferase 6 (Homo sapiens, UniProt Q96LA8). As to the kind of experiment: Inhibition of PRMT6 (unknown origin) using biotin-labeled SMD1 as substrate incubated for 30 mins in presence of [3H]-SAM cofactor by scintillation proximity assay.
Assay [5] concerns the target T2, Protein arginine N-methyltransferase 7 (Homo sapiens, UniProt Q9NVM4).
T2 sequence (Q9NVM4 whole entry): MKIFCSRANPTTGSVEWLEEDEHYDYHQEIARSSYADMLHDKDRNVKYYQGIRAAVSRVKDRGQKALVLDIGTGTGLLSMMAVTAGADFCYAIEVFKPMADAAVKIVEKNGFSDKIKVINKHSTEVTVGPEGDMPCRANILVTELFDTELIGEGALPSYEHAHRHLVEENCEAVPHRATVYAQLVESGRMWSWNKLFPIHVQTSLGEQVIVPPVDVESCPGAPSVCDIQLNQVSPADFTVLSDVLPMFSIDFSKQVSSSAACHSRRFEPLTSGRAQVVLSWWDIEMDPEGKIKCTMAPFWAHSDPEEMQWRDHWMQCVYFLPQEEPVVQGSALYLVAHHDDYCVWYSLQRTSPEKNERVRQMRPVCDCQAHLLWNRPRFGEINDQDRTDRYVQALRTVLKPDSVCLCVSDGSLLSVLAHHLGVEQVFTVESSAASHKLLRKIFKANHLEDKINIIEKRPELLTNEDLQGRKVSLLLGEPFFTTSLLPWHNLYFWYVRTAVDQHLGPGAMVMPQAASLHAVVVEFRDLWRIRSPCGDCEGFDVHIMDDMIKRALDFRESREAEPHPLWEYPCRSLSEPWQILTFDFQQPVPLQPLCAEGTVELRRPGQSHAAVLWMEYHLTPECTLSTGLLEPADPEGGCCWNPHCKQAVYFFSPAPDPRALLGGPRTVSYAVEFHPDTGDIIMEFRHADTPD
As to the kind of experiment: Inhibition of recombinant GST-tagged PRMT7 (unknown origin) expressed in Escherichia coli using biotin-labeled SMD1 as substrate incubated for 120 mins in presence of [3H]-SAM cofactor by scintillation proximity assay. In outline:
as §1

The target of assay [6] is Protein arginine N-methyltransferase 8 (Homo sapiens, UniProt Q9NR22). The assay can be described thus: Inhibition of recombinant His-tagged human PRMT8 expressed in Escherichia coli BL21 (DE3) using biotin-labeled histone H4-20 peptide as substrate incubated for 8 mins in presence of [3H]-SAM cofactor by scintillation proximity assay. The method in brief:
as §1

Assay [7] deals with T3, Histone-lysine N-methyltransferase EHMT2 (Homo sapiens, UniProt Q96KQ7).
T3 sequence (Q96KQ7 whole entry): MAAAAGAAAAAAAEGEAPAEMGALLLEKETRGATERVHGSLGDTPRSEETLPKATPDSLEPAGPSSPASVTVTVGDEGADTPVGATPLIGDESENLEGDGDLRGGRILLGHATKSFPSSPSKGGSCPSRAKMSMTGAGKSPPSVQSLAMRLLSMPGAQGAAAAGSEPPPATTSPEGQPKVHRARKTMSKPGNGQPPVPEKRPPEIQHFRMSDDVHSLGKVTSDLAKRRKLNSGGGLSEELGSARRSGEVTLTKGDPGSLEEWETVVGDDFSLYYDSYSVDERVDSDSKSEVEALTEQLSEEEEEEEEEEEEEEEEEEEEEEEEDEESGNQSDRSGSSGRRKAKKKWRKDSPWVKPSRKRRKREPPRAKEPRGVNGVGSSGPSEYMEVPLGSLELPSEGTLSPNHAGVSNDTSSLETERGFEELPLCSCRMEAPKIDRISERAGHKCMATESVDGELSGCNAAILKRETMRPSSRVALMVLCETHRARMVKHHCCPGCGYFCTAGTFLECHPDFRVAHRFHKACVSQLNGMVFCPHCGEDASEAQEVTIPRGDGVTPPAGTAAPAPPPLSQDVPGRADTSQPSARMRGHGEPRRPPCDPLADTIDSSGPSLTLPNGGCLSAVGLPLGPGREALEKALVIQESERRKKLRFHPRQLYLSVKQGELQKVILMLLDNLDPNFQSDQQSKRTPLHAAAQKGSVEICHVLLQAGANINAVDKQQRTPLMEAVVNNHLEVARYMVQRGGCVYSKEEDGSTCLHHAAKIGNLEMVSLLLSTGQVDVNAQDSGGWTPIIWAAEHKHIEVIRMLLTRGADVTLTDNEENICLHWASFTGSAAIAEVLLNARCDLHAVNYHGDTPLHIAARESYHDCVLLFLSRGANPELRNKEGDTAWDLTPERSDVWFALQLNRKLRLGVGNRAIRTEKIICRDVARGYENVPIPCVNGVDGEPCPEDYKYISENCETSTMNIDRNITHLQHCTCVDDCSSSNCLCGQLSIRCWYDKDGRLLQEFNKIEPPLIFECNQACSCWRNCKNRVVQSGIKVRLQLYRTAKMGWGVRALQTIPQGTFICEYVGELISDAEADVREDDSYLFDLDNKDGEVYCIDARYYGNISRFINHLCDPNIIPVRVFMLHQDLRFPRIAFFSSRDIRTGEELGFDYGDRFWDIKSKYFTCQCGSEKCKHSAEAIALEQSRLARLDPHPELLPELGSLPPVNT
The assay can be described thus: Inhibition of recombinant His-tagged human G9a expressed in Escherichia coli BL21 (DE3) using biotin-labeled histone H3-20 peptide as substrate incubated for 30 mins in presence of [3H]-SAM cofactor by scintillation proximity assay. The method in brief: as §1

Sequence of Protein arginine N-methyltransferase 8 (Q9NR22 whole entry): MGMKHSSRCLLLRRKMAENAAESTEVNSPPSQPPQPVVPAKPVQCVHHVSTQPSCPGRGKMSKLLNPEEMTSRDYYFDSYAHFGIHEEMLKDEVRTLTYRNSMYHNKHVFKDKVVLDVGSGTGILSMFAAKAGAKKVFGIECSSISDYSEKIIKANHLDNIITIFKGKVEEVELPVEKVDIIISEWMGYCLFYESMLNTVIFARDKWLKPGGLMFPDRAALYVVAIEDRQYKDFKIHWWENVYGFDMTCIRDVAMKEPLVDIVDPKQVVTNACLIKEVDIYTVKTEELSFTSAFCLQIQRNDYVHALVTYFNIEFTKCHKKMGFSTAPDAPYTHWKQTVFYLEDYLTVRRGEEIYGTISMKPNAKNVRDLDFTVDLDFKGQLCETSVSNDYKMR
Sequence of Protein arginine N-methyltransferase 6 (Q96LA8 whole entry): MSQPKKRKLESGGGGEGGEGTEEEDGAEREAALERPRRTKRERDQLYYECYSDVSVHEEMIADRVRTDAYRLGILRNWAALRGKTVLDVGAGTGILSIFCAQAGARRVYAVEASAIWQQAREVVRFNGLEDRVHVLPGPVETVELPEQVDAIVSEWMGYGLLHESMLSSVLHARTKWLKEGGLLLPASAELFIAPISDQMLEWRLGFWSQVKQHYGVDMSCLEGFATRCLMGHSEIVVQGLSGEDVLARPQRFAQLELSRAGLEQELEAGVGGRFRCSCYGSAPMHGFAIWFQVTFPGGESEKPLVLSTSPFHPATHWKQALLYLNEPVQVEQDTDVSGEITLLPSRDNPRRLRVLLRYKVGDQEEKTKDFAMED
Sequence of Protein arginine N-methyltransferase 3 (O60678 whole entry): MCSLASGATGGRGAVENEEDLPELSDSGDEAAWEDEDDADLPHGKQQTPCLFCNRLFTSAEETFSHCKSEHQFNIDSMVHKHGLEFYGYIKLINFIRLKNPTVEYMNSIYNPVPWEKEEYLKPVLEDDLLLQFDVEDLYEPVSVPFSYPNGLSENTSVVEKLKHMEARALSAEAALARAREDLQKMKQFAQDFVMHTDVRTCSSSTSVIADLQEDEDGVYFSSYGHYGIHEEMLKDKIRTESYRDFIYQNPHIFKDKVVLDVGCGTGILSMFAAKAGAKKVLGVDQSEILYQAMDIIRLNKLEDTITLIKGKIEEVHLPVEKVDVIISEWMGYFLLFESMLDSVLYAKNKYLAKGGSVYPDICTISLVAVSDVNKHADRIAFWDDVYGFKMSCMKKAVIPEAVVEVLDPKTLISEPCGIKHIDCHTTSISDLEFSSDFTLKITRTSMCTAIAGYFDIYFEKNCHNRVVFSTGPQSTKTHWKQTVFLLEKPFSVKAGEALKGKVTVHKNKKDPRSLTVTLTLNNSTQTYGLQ
Sequence of PRMT5/MEP50 complex (O14744 whole entry): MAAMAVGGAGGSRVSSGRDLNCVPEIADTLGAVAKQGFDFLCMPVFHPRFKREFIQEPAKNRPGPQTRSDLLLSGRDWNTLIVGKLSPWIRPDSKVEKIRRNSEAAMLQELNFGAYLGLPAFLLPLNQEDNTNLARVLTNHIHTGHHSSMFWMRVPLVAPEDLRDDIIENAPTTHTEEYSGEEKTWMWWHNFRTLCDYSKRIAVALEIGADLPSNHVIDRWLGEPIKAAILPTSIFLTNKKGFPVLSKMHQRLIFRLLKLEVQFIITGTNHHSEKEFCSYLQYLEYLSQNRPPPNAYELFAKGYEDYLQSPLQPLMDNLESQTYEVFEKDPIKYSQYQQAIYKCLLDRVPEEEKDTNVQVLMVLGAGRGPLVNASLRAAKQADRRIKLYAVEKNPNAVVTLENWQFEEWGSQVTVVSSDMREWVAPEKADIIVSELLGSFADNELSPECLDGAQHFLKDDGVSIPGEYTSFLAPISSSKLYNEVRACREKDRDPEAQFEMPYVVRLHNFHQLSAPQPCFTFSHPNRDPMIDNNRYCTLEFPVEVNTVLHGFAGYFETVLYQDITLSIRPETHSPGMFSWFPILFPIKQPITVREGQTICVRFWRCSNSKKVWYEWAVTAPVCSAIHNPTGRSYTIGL
Sequence of PRMT5/MEP50 complex (Q9BQA1 whole entry, further chain): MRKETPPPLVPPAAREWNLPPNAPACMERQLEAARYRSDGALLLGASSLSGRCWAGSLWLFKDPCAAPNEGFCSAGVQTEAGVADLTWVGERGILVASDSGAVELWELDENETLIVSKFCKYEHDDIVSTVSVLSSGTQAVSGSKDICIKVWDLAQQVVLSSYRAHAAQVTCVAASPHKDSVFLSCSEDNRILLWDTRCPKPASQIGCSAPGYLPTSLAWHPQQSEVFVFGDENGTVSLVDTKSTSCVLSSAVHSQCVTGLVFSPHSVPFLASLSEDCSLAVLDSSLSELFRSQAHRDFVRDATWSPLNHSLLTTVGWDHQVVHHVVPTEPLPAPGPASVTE
Sequence of Protein arginine N-methyltransferase 1 (Q99873 whole entry): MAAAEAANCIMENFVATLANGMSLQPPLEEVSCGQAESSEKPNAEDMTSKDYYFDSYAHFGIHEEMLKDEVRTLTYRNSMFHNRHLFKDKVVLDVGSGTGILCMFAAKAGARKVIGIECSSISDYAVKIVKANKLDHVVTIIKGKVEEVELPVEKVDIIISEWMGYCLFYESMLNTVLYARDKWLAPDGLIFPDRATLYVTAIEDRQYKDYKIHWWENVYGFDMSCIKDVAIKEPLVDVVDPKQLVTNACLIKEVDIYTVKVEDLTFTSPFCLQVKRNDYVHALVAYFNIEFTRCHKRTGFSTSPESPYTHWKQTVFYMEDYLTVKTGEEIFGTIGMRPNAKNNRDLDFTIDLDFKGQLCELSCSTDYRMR

A word on the IC50: it is the concentration needed to halve the response being measured. For the compound `N=C(N)c1ccc(NC(=O)c2cc3cc(C(=N)N)ccc3o2)cc1`, in assay [1], the IC50 was above 100 µM.

As to `C(=C\c1cc2ccc(C3=NCCN3)cc2[nH]1)/c1ccc(Oc2ccc(C3=NCCN3)cc2)cc1`, the IC50 in assay [1] came out at 16.3 µM.

Regarding `c1cc2cc(-c3ccc4oc(C5=NCCN5)cc4c3)[nH]c2cc1C1=NCCN1`, the IC50 in assay [2] was 19 µM; in assay [3] it was 155 µM; on PRMT5/MEP50 complex it was above 500 µM; in assay [4], 12.9 µM; in assay [5] it was 248 µM; in assay [6] it was 60.1 µM. The IC50 in assay [7] amounted to 39.7 µM.

For `C(=C/c1cc2ccc(C3=NCCN3)cc2o1)/c1cc2ccc(C3=NCCN3)cc2[nH]1`, the IC50 in assay [1] is 7.6 µM.

In the case of `N=C(N)c1ccc2[nH]c(/C=C/c3cc4ccc(C(=N)N)cc4o3)cc2c1`, the IC50 in assay [1] was found to be 7.5 µM.

On to `N=C(N)c1ccc(-c2ccc(-c3ccc(C(=N)N)cc3)o2)cc1` [FURAMIDINE], for which the IC50 in assay [1] worked out at 8.9 µM.

Regarding `C(=C\c1cc2ccc(C3=NCCN3)cc2[nH]1)/c1cc2ccc(C3=NCCN3)cc2[nH]1`, in assay [1], the IC50 was 6.2 µM.

Regarding `O=C(Nc1ccc(C2=NCCN2)cc1)c1cc2ccc(C3=NCCN3)cc2o1`, the IC50 in assay [1] was above 100 µM.

For the compound `Nc1nc(N)c2nc3c(ccc4ccccc43)nc2n1`, the IC50 in assay [2] was 55.7 µM; in assay [3], 9.1 µM; on PRMT5/MEP50 complex, 62.1 µM; in assay [4], 62.9 µM; in assay [5], 126 µM; in assay [6], 167 µM. Further, the IC50 in assay [7] was found to be 81.5 µM.

Regarding `CNC(=N)N/N=C(/C)c1ccc2oc3ccc(/C(C)=N/NC(=N)NC)cc3c2c1`, the IC50 in assay [1] was 6.9 µM; in assay [2], 8.2 µM; in assay [3] it was 15.5 µM; at PRMT5/MEP50 complex it was 18.9 µM; in assay [4], 6.01 µM; in assay [5], 23.3 µM. The half-maximal inhibitory concentration (IC50) in assay [6] came to 17.6 µM; in assay [7], 4.7 µM.

Turning to `C(=C/c1cc2ccc(C3=NCCN3)cc2o1)/c1cc2cc(C3=NCCN3)ccc2[nH]1`, in assay [1], the IC50 was 7.9 µM.

In the case of `N=C(N)c1ccc2sc(/C=C/c3cc4ccc(C(=N)N)cc4o3)cc2c1`, the IC50 in assay [1] came out at 16.5 µM.

As for `N=C(N)c1ccc2[nH]c(/C=C/c3cc4cc(C(=N)N)ccc4o3)cc2c1`, the IC50 in assay [1] turned out to be 7.7 µM.

For `C1=C(/C=C/c2ccc3cc(C4=NCCN4)[nH]c3c2)Cc2cc(C3=NCCN3)ccc21`, in assay [1], the IC50 was found to be 5 µM.

With `N=C(N)c1ccc2cc(/C=C/c3cc4ccc(C(=N)N)cc4o3)[nH]c2c1`, in assay [1], the IC50 turned out to be 2.4 µM.

Regarding `CNCC(=O)NC1=CC2C(=O)c3ccc(NC(=O)CNC)cc3C(=O)C2C=C1` (stereo not given), the IC50 was 11.6 µM in assay [2]; 12.4 µM in assay [3]; above 500 µM on PRMT5/MEP50 complex; 84.5 µM in assay [4]; 288 µM in assay [5]; 43.7 µM in assay [6]. Moreover, the IC50 in assay [7] is above 1000 µM.

Consider `N=C(N)c1ccc2cc(CCc3cc4ccc(C(=N)N)cc4o3)[nH]c2c1`, for which the IC50 in assay [1] is above 10 µM.

Turning to `N=C(N)c1ccc(/C=C/c2cc3cc(C(=N)N)ccc3o2)cc1`, the IC50 in assay [1] was determined as 10 µM.

Consider `N=C(N)c1ccc(NC(=O)c2cc3ccc(C(=N)N)cc3o2)cc1`, for which the IC50 in assay [1] is above 100 µM.

Take `O=C(Nc1ccc(C2=NCCN2)cc1)c1cc2cc(C3=NCCN3)ccc2o1`: the IC50 in assay [1] is above 100 µM.
